Laboratory results from ChEMBL document CHEMBL3124808, “C-peptide inhibitors of Ebola virus glycoprotein-mediated cell entry: effects of conjugation to cholesterol and side chain-side chain crosslinking” (Bioorg Med Chem Lett, 2013).
Activity calls are given as the source filed them. No cut-off for these calls is given here. Where a SMILES comes first, the peptide text is derived from it. The star is where a group is joined. X1 = CC(C)CCC[C@@H](C)[C@H]1CC[C@H]2[C@@H]3CC=C4C[C@@H](OC(=O)C*)CC[C@]4(C)[C@H]3CC[C@]12C

Legend:
Assay type in all cases: cell-based
Vero [1] = experiment: Cytotoxicity against African green monkey Vero cells at 40 uM by Cyto Tox Glo assay; details: chlorocebus sabaeus
Procedure, shortened: (§1)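 Vero cells exposed to peptide were scored for tolerance by visual inspection and by a commercial cell viability assay.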

[2] = molecular target: T1, Envelope glycoprotein (Zaire ebolavirus (strain Mayinga-76) (ZEBOV) (Zaire Ebola virus)) (UniProt Q05320); experiment: Inhibition of Vesicular stomatitis virus particle bearing EBOV glycoprotein-mediated viral entry in African green monkey Vero cells at 40 uM incubated for 1 hr prior to viral addition measured after 1 hr by fluorescence microscopy relative to control
T1 sequence (whole entry): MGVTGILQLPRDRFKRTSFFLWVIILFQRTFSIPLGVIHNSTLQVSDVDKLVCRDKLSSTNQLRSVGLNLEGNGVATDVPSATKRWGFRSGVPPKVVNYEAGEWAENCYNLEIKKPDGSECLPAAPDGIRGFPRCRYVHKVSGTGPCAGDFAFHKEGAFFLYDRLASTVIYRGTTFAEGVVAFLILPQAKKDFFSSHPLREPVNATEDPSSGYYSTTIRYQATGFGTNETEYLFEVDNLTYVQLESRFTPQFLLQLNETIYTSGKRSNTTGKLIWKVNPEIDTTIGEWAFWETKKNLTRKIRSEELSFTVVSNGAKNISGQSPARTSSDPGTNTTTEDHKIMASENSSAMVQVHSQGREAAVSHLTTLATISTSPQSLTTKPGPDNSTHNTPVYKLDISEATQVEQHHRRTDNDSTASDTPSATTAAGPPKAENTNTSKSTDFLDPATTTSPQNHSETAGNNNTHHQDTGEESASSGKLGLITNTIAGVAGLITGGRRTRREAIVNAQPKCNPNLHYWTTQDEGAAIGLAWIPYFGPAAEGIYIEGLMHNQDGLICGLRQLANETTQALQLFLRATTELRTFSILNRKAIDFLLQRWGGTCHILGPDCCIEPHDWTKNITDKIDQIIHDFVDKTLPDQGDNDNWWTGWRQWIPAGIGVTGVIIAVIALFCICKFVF
Procedure, shortened: (§2)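 Vero host cells were infected with VSV particles bearing the EBOV glycoprotein in place of G, with a matrix protein–eGFP fusion. Primary infection events were quantified by fluorescence confocal microscopy, and inhibition was expressed as fold or percent reduction in infection versus control.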

[3] = molecular target: T1, Envelope glycoprotein (Zaire ebolavirus (strain Mayinga-76) (ZEBOV) (Zaire Ebola virus)); experiment: Inhibition of Vesicular stomatitis virus particle bearing EBOV glycoprotein-mediated viral entry in African green monkey Vero cells at 20 uM incubated for 1 hr prior to viral addition measured after 1 hr by fluorescence microscopy relative to control; procedure, shortened: as §2
Vero [4] = experiment: Inhibition of Vesicular stomatitis virus envelope glycoprotein G-mediated viral entry in African green monkey Vero cells at >10 uM incubated for 1 hr prior to viral addition measured after 1 hr by fluorescence microscopy relative to control
Vero [5] = experiment: Inhibition of Vesicular stomatitis virus envelope glycoprotein G-mediated viral entry in African green monkey Vero cells at 10 uM incubated for 1 hr prior to viral addition measured after 1 hr by fluorescence microscopy relative to control
[6] = molecular target: T1, Envelope glycoprotein (Zaire ebolavirus (strain Mayinga-76) (ZEBOV) (Zaire Ebola virus)); experiment: Inhibition of Vesicular stomatitis virus particle bearing EBOV glycoprotein-mediated viral entry in African green monkey Vero cells incubated for 1 hr prior to viral addition measured after 1 hr by fluorescence microscopy relative to control; procedure, shortened: as §2
Vero [7] = experiment: Inhibition of Vesicular stomatitis virus envelope glycoprotein G-mediated viral entry in African green monkey Vero cells at 40 uM incubated for 1 hr prior to viral addition measured after 1 hr by fluorescence microscopy relative to control
Vero [8] = experiment: Cytotoxicity against African green monkey Vero cells at 30 to 40 uM by Cyto Tox Glo assay; details: chlorocebus sabaeus; procedure, shortened: as §1
[9] = molecular target: T1, Envelope glycoprotein (Zaire ebolavirus (strain Mayinga-76) (ZEBOV) (Zaire Ebola virus)); experiment: Inhibition of Vesicular stomatitis virus particle bearing EBOV glycoprotein-mediated viral entry in African green monkey Vero cells at >20 uM incubated for 1 hr prior to viral addition measured after 1 hr by fluorescence microscopy relative to control; procedure, shortened: as §2
[10] = molecular target: T1, Envelope glycoprotein (Zaire ebolavirus (strain Mayinga-76) (ZEBOV) (Zaire Ebola virus)); experiment: Inhibition of Vesicular stomatitis virus particle bearing EBOV glycoprotein-mediated viral entry in African green monkey Vero cells at 75 uM incubated for 1 hr prior to viral addition measured after 1 hr by fluorescence microscopy relative to control
Vero [11] = experiment: Inhibition of Vesicular stomatitis virus envelope glycoprotein G-mediated viral entry in African green monkey Vero cells incubated for 1 hr prior to viral addition measured after 1 hr by fluorescence microscopy relative to control
Vero [12] = experiment: Cytotoxicity against African green monkey Vero cells at >15 uM by Cyto Tox Glo assay; details: chlorocebus sabaeus

## CC[C@H](C)[C@H](NC(=O)CNC(=O)[C@H](CO)NC(=O)CNC(=O)[C@H](CCCCN)NC(=O)[C@H](CCCCN)NC(=O)[C@H](CCCCN)NC(=O)[C@H](CCCCN)NC(=O)[C@@H](N)CSCC(=O)O[C@H]1CC[C@@]2(C)C(=CC[C@H]3[C@@H]4CC[C@H]([C@H](C)CCCC(C)C)[C@@]4(C)CC[C@@H]32)C1)C(=O)N[C@@H](CCC(=O)O)C(=O)N1CCC[C@H]1C(=O)N[C@@H](Cc1cnc[nH]1)C(=O)N[C@@H](CC(=O)O)C(=O)N[C@@H](Cc1c[nH]c2ccccc12)C(=O)N[C@H](C(=O)N[C@@H](CCCCN)C(=O)N[C@@H](CC(N)=O)C(=O)N[C@H](C(=O)N[C@H](C(=O)N[C@@H](CC(=O)O)C(=O)N[C@@H](CCCCN)C(=O)N[C@H](C(=O)N[C@@H](CC(=O)O)C(=O)N[C@@H](CCC(N)=O)C(=O)N[C@H](C(=O)N[C@H](C(=O)N[C@@H](Cc1cnc[nH]1)C(=O)N[C@@H](CC(=O)O)C(=O)N[C@@H](Cc1ccccc1)C(=O)N[C@H](C(=O)N[C@@H](CC(=O)O)C(=O)N[C@@H](CCCCN)C(=O)O)C(C)C)[C@@H](C)CC)[C@@H](C)CC)[C@@H](C)CC)[C@@H](C)O)[C@@H](C)CC)[C@@H](C)O
Vero [1]
  Activity: 20%
[2]
  Ratio: 1000
[3]
  inhibition: Active
Vero [4]
  inhibition: > 99%
Vero [5]
  inhibition: 90%

## CC(C)CCC[C@@H](C)[C@H]1CC[C@H]2[C@@H]3CC=C4C[C@@H](O)CC[C@]4(C)[C@H]3CC[C@]12C
[6]
  inhibition: Active

## CC[C@H](C)[C@H](NC(=O)CNC(=O)[C@H](CO)NC(=O)CNC(=O)[C@H](CCCNC(=N)N)NC(=O)[C@H](CCCNC(=N)N)NC(=O)[C@H](CCCNC(=N)N)NC(=O)[C@H](CCC(N)=O)NC(=O)[C@H](CCCNC(=N)N)NC(=O)[C@H](CCCNC(=N)N)NC(=O)[C@H](CCCCN)NC(=O)[C@H](CCCCN)NC(=O)[C@H](CCCNC(=N)N)NC(=O)CNC(=O)[C@H](Cc1ccc(O)cc1)NC(C)=O)C(=O)N[C@@H](CCC(=O)O)C(=O)N1CCC[C@H]1C(=O)N[C@@H](Cc1cnc[nH]1)C(=O)N[C@@H](CC(=O)O)C(=O)N[C@@H](Cc1c[nH]c2ccccc12)C(=O)N[C@H](C(=O)N[C@@H](CCCCN)C(=O)N[C@H]1CSCC(=O)NCCC[C@@H](C(=O)N[C@@H](CCCCN)C(=O)N[C@H](C(=O)N[C@@H](CC(=O)O)C(=O)N[C@@H](CCC(N)=O)C(=O)N[C@H](C(=O)N[C@H](C(=O)N[C@@H](Cc2cnc[nH]2)C(=O)N[C@@H](CC(=O)O)C(=O)N[C@@H](Cc2ccccc2)C(=O)N[C@H](C(=O)N[C@@H](CC(=O)O)C(=O)N[C@@H](CCCCN)C(=O)O)C(C)C)[C@@H](C)CC)[C@@H](C)CC)[C@@H](C)CC)NC(=O)[C@H]([C@@H](C)O)NC(=O)[C@H]([C@@H](C)CC)NC1=O)[C@@H](C)O
Vero [7]
  inhibition: 80%
Vero [1]
  Activity: Non-toxic
[2]
  inhibition: 99%

## CC[C@H](C)[C@H](N)C(=O)N[C@@H](CCC(=O)O)C(=O)N1CCC[C@H]1C(=O)N[C@@H](Cc1cnc[nH]1)C(=O)N[C@@H](CC(=O)O)C(=O)N[C@@H](Cc1c[nH]c2ccccc12)C(=O)N[C@H](C(=O)N[C@@H](CCCCN)C(=O)N[C@@H](CC(N)=O)C(=O)N[C@H](C(=O)N[C@H](C(=O)N[C@@H](CC(=O)O)C(=O)N[C@@H](CCCCN)C(=O)N[C@H](C(=O)N[C@@H](CC(=O)O)C(=O)N[C@@H](CCC(N)=O)C(=O)N[C@H](C(=O)N[C@H](C(=O)N[C@@H](Cc1cnc[nH]1)C(=O)N[C@@H](CC(=O)O)C(=O)N[C@@H](Cc1ccccc1)C(=O)N[C@H](C(=O)N[C@@H](CC(=O)O)C(=O)N[C@@H](CCCCN)C(=O)NCC(=O)N[C@@H](CO)C(=O)NCC(=O)N[C@@H](CCCCN)C(=O)N[C@@H](CCCCN)C(=O)N[C@@H](CCCCN)C(=O)N[C@@H](CCCCN)C(=O)N[C@@H](CSCC(=O)O[C@H]1CC[C@@]2(C)C(=CC[C@H]3[C@@H]4CC[C@H]([C@H](C)CCCC(C)C)[C@@]4(C)CC[C@@H]32)C1)C(=O)O)C(C)C)[C@@H](C)CC)[C@@H](C)CC)[C@@H](C)CC)[C@H](C)O)[C@@H](C)CC)[C@@H](C)O
[2]
  Ratio: 1000
[3]
  inhibition: Active
Vero [4]
  inhibition: > 99%
Vero [5]
  inhibition: 90%
Vero [8]
  Activity: 20%

## CC(C)CCC[C@@H](C)[C@H]1CC[C@H]2[C@@H]3CC=C4C[C@@H](OC(=O)CSC[C@H](NC(=O)CNC(=O)[C@H](CO)NC(=O)CNC(=O)[C@H](CCCCN)NC(=O)[C@H](CCCCN)NC(=O)[C@H](CCCCN)NC(=O)[C@@H](N)CCCCN)C(=O)O)CC[C@]4(C)[C@H]3CC[C@]12C (H-KKKKGSGC(X1)-OH)
[3]
  inhibition: Active
[9]
  inhibition: > 90%

## CC[C@H](C)[C@H](NC(=O)CNC(=O)[C@H](CO)NC(=O)CNC(=O)[C@H](CCCNC(=N)N)NC(=O)[C@H](CCCNC(=N)N)NC(=O)[C@H](CCCNC(=N)N)NC(=O)[C@H](CCC(N)=O)NC(=O)[C@H](CCCNC(=N)N)NC(=O)[C@H](CCCNC(=N)N)NC(=O)[C@H](CCCCN)NC(=O)[C@H](CCCCN)NC(=O)[C@H](CCCNC(=N)N)NC(=O)CNC(=O)[C@@H](N)Cc1ccc(O)cc1)C(=O)N[C@@H](CCC(=O)O)C(=O)N1CCC[C@H]1C(=O)N[C@@H](Cc1cnc[nH]1)C(=O)N[C@@H](CC(=O)O)C(=O)N[C@@H](Cc1c[nH]c2ccccc12)C(=O)N[C@H](C(=O)N[C@@H](CCCCN)C(=O)N[C@@H](CC(N)=O)C(=O)N[C@H](C(=O)N[C@H](C(=O)N[C@@H](CC(=O)O)C(=O)N[C@@H](CCCCN)C(=O)N[C@H](C(=O)N[C@@H](CC(=O)O)C(=O)N[C@@H](CCC(N)=O)C(=O)N[C@H](C(=O)N[C@H](C(=O)N[C@@H](Cc1cnc[nH]1)C(=O)N[C@@H](CC(=O)O)C(=O)N[C@@H](Cc1ccccc1)C(=O)N[C@H](C(=O)N[C@@H](CC(=O)O)C(=O)N[C@@H](CCCCN)C(=O)O)C(C)C)[C@@H](C)CC)[C@@H](C)CC)[C@@H](C)CC)[C@@H](C)O)[C@@H](C)CC)[C@@H](C)O
[10]
  inhibition: 99%

## CC[C@H](C)[C@H](NC(=O)CNC(=O)[C@H](CO)NC(=O)CNC(=O)[C@H](CCCNC(=N)N)NC(=O)[C@H](CCCNC(=N)N)NC(=O)[C@H](CCCNC(=N)N)NC(=O)[C@H](CCC(N)=O)NC(=O)[C@H](CCCNC(=N)N)NC(=O)[C@H](CCCNC(=N)N)NC(=O)[C@H](CCCCN)NC(=O)[C@H](CCCCN)NC(=O)[C@H](CCCNC(=N)N)NC(=O)CNC(=O)[C@H](Cc1ccc(O)cc1)NC(C)=O)C(=O)N[C@@H](CCC(=O)O)C(=O)N1CCC[C@H]1C(=O)N[C@@H](Cc1cnc[nH]1)C(=O)N[C@@H](CC(=O)O)C(=O)N[C@@H](Cc1c[nH]c2ccccc12)C(=O)N[C@H](C(=O)N[C@@H](CCCCN)C(=O)N[C@@H](CC(N)=O)C(=O)N[C@H](C(=O)N[C@H](C(=O)N[C@H]1CSCC(=O)NCCC[C@H](C(=O)N[C@@H](CCC(N)=O)C(=O)N[C@H](C(=O)N[C@H](C(=O)N[C@@H](Cc2cnc[nH]2)C(=O)N[C@@H](CC(=O)O)C(=O)N[C@@H](Cc2ccccc2)C(=O)N[C@H](C(=O)N[C@@H](CC(=O)O)C(=O)N[C@@H](CCCCN)C(=O)O)C(C)C)[C@@H](C)CC)[C@@H](C)CC)NC(=O)[C@H]([C@@H](C)CC)NC(=O)[C@H](CCCCN)NC1=O)[C@@H](C)O)[C@@H](C)CC)[C@@H](C)O
Vero [11]
  inhibition: Active
Vero [12]
  Activity: Toxic
[6]
  inhibition: Active
